The test system of data set [1] is Trypanosoma cruzi. The experiment in a line: […] activity against Trypanosoma cruzi epimastigotes assessed as change in parasites in presence of zinc(II). The class given is functional, organism-based. The essentials:
(§1)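 Parasite proliferation was run in the presence of copper(II), iron(III) or zinc(II) salts, each at 1 μM.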

Data set [2] concerns Leishmania infantum. The data set is described as follows: Antileishmanial activity against Leishmania infantum promastigotes assessed as decrease in IC50 in presence of zinc(II). The format is functional, organism-based. The essentials: as §1
Data set [3] deals with Trypanosoma cruzi. The data set is described as follows: Antitrypanosomal activity against of Trypanosoma cruzi epimastigotes assessed as increase in IC50 in presence of FA. The class given is functional.
Data set [4] can be described thus: Cytotoxicity against mouse J774.1 cells. The class given is toxicity, cell-based. A digest of the protocol:
(§2)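 Cytotoxicity (CC50) was measured on murine J774.1A macrophages. Selectivity index is CC50 divided by parasite IC50 (promastigote, epimastigote or axenic amastigote). Values are the mean of three independent experiments.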

Data set [5] in a line: Mutagenicity in Salmonella typhimurium TA98 assessed as number of revertant colonies at 3000 uM by Ames test (reference value: 4). The format is toxicity. The following applies: salmonella enterica subsp. enterica […]. A digest of the protocol:
(§3)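 Ames reverse-mutation assay in Salmonella typhimurium TA 98. Revertant colonies were counted at five escalating dose levels alongside a zero-dose (spontaneous revertant) negative control and a 4-nitro-o-phenylenediamine positive control. A compound was called mutagenic when revertants exceeded twice the negative control at two consecutive dose levels.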
A general note: In the Ames test, an excess of revertant colonies over the control signals mutagenicity.

Data set [6] has as its system Leishmania infantum. The data set is described as follows: Antileishmanial activity against Leishmania infantum promastigotes assessed as increase in IC50 in presence of FA. The format is functional.
Data set [7] in a line: Selectivity index, ratio of CC50 for mouse J774.1 cells to IC50 for Trypanosoma cruzi epimastigotes. The class given is toxicity. The following applies: read-out: Ratio CC50/IC50. The essentials:
as §2

In data set [8] the test system is Trypanosoma cruzi. The data set is described as follows: Antitrypanosomal activity against of Trypanosoma cruzi epimastigotes in presence of FA. The class given is functional, organism-based.
Data set [9] is described as follows: Mutagenicity in Salmonella typhimurium TA98 assessed as number of revertant colonies at 1000 uM by Ames test (reference value: 4). The following applies: salmonella enterica subsp. enterica […]. The format is toxicity. The essentials: as §3
The subject of data set [10] is Leishmania infantum. The data set is described as follows: Antileishmanial activity against Leishmania infantum promastigotes. The class given is functional, organism-based.
Data set [11] relates to Trypanosoma cruzi. The data set is described as follows: […] activity against Trypanosoma cruzi epimastigotes assessed as change in parasites in presence of copper(II). The format is functional, organism-based. The essentials: as §1
Data set [12] concerns Leishmania infantum. The experiment in a line: Antileishmanial activity against Leishmania infantum promastigotes assessed as decrease in IC50 in presence of iron(III). The class given is functional, organism-based. A digest of the protocol: as §1
Data set [13] concerns Leishmania infantum. The experiment in a line: Induction of ROS production in Leishmania infantum promastigotes in presence of Zn2+. The format is functional, organism-based. A digest of the protocol: (§4)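 Oxidative stress in parasite cultures was read fluorometrically with the 2,7-dichlorodihydrofluorescein diacetate (DCFH-DA) probe against a negative-control culture, and was also run with metal cations present.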

Data set [14] relates to Leishmania infantum. The experiment in a line: Antileishmanial activity against Leishmania infantum promastigotes assessed as decrease in IC50 in presence of copper(II). The class given is functional, organism-based. A digest of the protocol:
as §1

Data set [15] concerns Leishmania infantum. The data set is described as follows: Antileishmanial activity against Leishmania infantum axenic amastigotes. The format is functional, organism-based.
In data set [16] the test system is Trypanosoma cruzi. The data set is described as follows: Antitrypanosomal activity against of Trypanosoma cruzi epimastigotes. The class given is functional, organism-based.
Data set [17] can be described thus: Mutagenicity in Salmonella typhimurium TA98 assessed as number of revertant colonies at 100 uM by Ames test (reference value: 4). The format is toxicity. The following applies: salmonella enterica subsp. enterica […]. The essentials:
as §3

A short description of data set [18]: Selectivity index, ratio of CC50 for mouse J774.1 cells to IC50 for Leishmania infantum promastigotes. The class given is toxicity. Particulars: read-out: Ratio CC50/IC50. The essentials:
as §2

Data set [19] relates to Trypanosoma cruzi. The experiment in a line: Induction of ROS production in Trypanosoma cruzi epimastigotes in presence of Zn2+. The class given is functional, organism-based. A digest of the protocol: as §4
Data set [20] concerns Leishmania infantum. The experiment in a line: Induction of ROS production in Leishmania infantum promastigotes in presence of Fe3+. The class given is functional, organism-based. A digest of the protocol:
as §4

The nature of data set [21]: Mutagenicity in Salmonella typhimurium TA98 assessed as number of revertant colonies at 300 uM by Ames test (reference value: 4). The class given is toxicity. The following applies: salmonella enterica subsp. enterica […]. A digest of the protocol: as §3
In data set [22] the test system is Leishmania infantum. The experiment in a line: Induction of ROS production in Leishmania infantum promastigotes in presence of Cu2+. The class given is functional, organism-based. The essentials: as §4
Data set [23] in a line: Selectivity index, ratio of CC50 for mouse J774.1 cells to IC50 for Leishmania infantum amastigotes. The format is toxicity. Particulars: read-out: Ratio CC50/IC50. A digest of the protocol: as §2
The subject of data set [24] is Trypanosoma cruzi. The data set is described as follows: […] activity against Trypanosoma cruzi epimastigotes assessed as change in parasites in presence of iron(III). The format is functional, organism-based. The essentials: as §1
Data set [25] can be described thus: Mutagenicity in Salmonella typhimurium TA98 assessed as number of revertant colonies at 9000 uM by Ames test (reference value: 4). The following applies: salmonella enterica subsp. enterica […]. The format is toxicity. The essentials: as §3
For data set [26], the system named is Trypanosoma cruzi. The data set is described as follows: Induction of ROS production in Trypanosoma cruzi epimastigotes in presence of Fe3+. The class given is functional, organism-based. A digest of the protocol: as §4
Data set [27] relates to Trypanosoma cruzi. The data set is described as follows: Induction of ROS production in Trypanosoma cruzi epimastigotes in presence of Cu2+. The format is functional, organism-based. The essentials:
as §4

Data set [28] can be described thus: Solubility of the compound by UV-Vis spectroscopy. The format is physicochemical. The essentials: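 Solubility in μM was determined by UV-Vis spectroscopy.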
A short description of data set [29]: Mutagenicity in Salmonella typhimurium TA98 assessed as number of revertant colonies at 20 uM by Ames test (reference value: 4). The format is toxicity. Particulars: salmonella enterica subsp. enterica […]. A digest of the protocol: as §3
In data set [30] the test system is Leishmania infantum. The data set is described as follows: Induction of NO production in Leishmania infantum promastigotes at highest concentration by Griess method. The format is functional. The essentials: (§5)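 NO production in parasite cultures was measured at three test concentrations, either 25, 50 and 100 μM or 1, 5 and 10 μM depending on the compound.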
On the technique in general: Griess reagent forms a coloured azo dye with nitrite.

Data set [31] can be described thus: Mutagenicity in Salmonella typhimurium TA98 assessed as number of revertant colonies at 2500 uM by Ames test (reference value: 4). The class given is toxicity. The following applies: salmonella enterica subsp. enterica […]. The essentials: as §3
In data set [32] the test system is Leishmania infantum. The data set is described as follows: Induction of ROS production in Leishmania infantum promastigotes by DCFH-DA staining based flow cytometry analysis. The class given is functional, organism-based. A digest of the protocol: as §4
A general note: A flow cytometer gives signals particle by particle.

A short description of data set [33]: Mutagenicity in Salmonella typhimurium TA98 assessed as number of revertant colonies at 830 uM by Ames test (reference value: 4). The class given is toxicity. Particulars: salmonella enterica subsp. enterica […]. A digest of the protocol: as §3
In data set [34] the test system is Trypanosoma cruzi. The experiment in a line: Induction of NO production in Trypanosoma cruzi epimastigotes by Griess method. The class given is functional, organism-based. The essentials: as §5
The subject of data set [35] is Leishmania infantum. The data set is described as follows: Induction of NO production in Leishmania infantum promastigotes by Griess method. The format is functional, organism-based. A digest of the protocol:
as §5

Data set [36] can be described thus: Mutagenicity in Salmonella typhimurium TA98 assessed as number of revertant colonies at 270 uM by Ames test (reference value: 4). The class given is toxicity. The following applies: salmonella enterica subsp. enterica […]. The essentials:
as §3

Data set [37] deals with Trypanosoma cruzi. The experiment in a line: Induction of ROS production in Trypanosoma cruzi epimastigotes by DCFH-DA staining based flow cytometry analysis. The class given is functional, organism-based. A digest of the protocol: as §4
The nature of data set [38]: Mutagenicity in Salmonella typhimurium TA98 assessed as number of revertant colonies at 90 uM by Ames test (reference value: 4). The format is toxicity. The following applies: salmonella enterica subsp. enterica […]. The essentials: as §3
The nature of data set [39]: Mutagenicity in Salmonella typhimurium TA98 assessed as number of revertant colonies at 7500 uM by Ames test (reference value: 4). The format is toxicity. Particulars: salmonella enterica subsp. enterica […]. The essentials: as §3
For data set [40], the system named is Trypanosoma cruzi. The data set is described as follows: Induction of NO production in Trypanosoma cruzi epimastigotes at highest concentration by Griess method. The class given is functional. The essentials: as §5

We go through 3 compounds from ChEMBL document CHEMBL5329191, “Optimization of the 2-arylquinazoline-4(3H)one scaffold for a selective and potent antitrypanosomal agent: modulation of the mechanism of action through chemical functionalization” (RSC Med Chem, 2023).

Each structure is given as a SMILES string. Values after ≈ are worked out from the molar mass of the structure shown. Active and inactive are the calls of the source. The rule behind the calls is not given here.

A word on the CC50: it is the concentration giving 50% cytotoxicity. High values mean lower toxicity to the cells, low ones greater toxicity to the cells. Usually IC50 stands for the point on the concentration scale where inhibition reaches its midpoint. Broadly, the solubility is how much of the substance goes into solution per volume. The low end stands for little dissolved substance, the high end for much dissolved substance.

`O=[N+]([O-])c1ccc(/C=N/N=c2\[nH]c(-c3ccc(F)cc3)nc3ccccc23)o1`: the result in the data set with Trypanosoma cruzi [1], with Trypanosoma cruzi [11] and in the data set with Trypanosoma cruzi [24] was inactive. In addition, the result in the data set with Leishmania infantum [2], with Leishmania infantum [12], in the data set with Leishmania infantum [13], in the data set with Leishmania infantum [14], with Trypanosoma cruzi [19] and in the data set with Leishmania infantum [20] was Active. The result in the data set on Leishmania infantum [22], in the data set with Trypanosoma cruzi [26] and with Trypanosoma cruzi [27] was Active. In addition, the Activity in the data set on Trypanosoma cruzi [3] worked out at 38%; in data set [5], 3; in the data set on Leishmania infantum [6], 31%; in [9] it was 3.5; in data set [17], 2; in data set [21], 2.5. The Activity in data set [25] was determined as 3. The compound also gave a CC50 in [4] of 69.1 µM. For the same compound, the results for the selectivity ratio in [7], in data set [18] and in data set [23] were 16.8, 15.1 and 19.6, respectively. Also, the IC50 with Trypanosoma cruzi [8] was 6.54 µM; with Leishmania infantum [10] it was 4.56 µM; with Leishmania infantum [15], 3.52 µM; in the data set on Trypanosoma cruzi [16], 4.08 µM. Also, in [28], the solubility was found to be 5.11 µM (≈ 1.93 µg/mL).
For `Nc1ccc([N+](=O)[O-])cc1N`, the Activity in data set [29] turned out to be 365.
As for `O=[N+]([O-])c1ccc(/C=N/N=c2\[nH]c(-c3cccc(Cl)c3)nc3ccccc23)o1`, the outcome in the data set on Trypanosoma cruzi [1], in the data set with Trypanosoma cruzi [11] and in the data set with Trypanosoma cruzi [24] was inactive. Moreover, the outcome with Leishmania infantum [2], in the data set with Leishmania infantum [32], in the data set with Leishmania infantum [12], in the data set on Leishmania infantum [13], in the data set on Leishmania infantum [14] and with Trypanosoma cruzi [37] was Active. In addition, the outcome with Trypanosoma cruzi [19], in the data set with Leishmania infantum [20], in the data set on Leishmania infantum [22], in the data set on Trypanosoma cruzi [26] and with Trypanosoma cruzi [27] was Active. Moreover, the midpoint of cytotoxicity in data set [4], the CC50, lay at 41.6 µM. Moreover, the figures for the selectivity ratio in data set [7], in data set [18] and in data set [23] were 60.2, 54 and 46.7, respectively. Besides, the Activity in the data set on Leishmania infantum [30] is 2 µM; in [31] it was 10.5; in data set [33] it was 9.5; in the data set on Trypanosoma cruzi [34] it was “Dose-Dependent Effect”; in the data set with Leishmania infantum [35], “Dose-Dependent Effect”; in [36], 10. Besides, the Activity in data set [38] amounted to 3; in [39] it was 9.5; in the data set on Trypanosoma cruzi [40] it was 1 µM. The IC50 with Leishmania infantum [10] is 0.77 µM; in the data set on Leishmania infantum [15], 0.89 µM; in the data set on Trypanosoma cruzi [16], 0.77 µM. This compound showed a solubility in [28] of 7.11 µM (≈ 2.8 µg/mL).
